Activity calls are given as the source filed them.
Legend:
Staphylococcus aureus [1] = test: Antibiofilm activity against methicillin-resistant Staphylococcus aureus ATCC 43300 assessed as reduction in biofilm biomass up to 1 mg/L after 24 hrs by scanning electronic microscopic imaging analysis; format: functional, organism-based; conditions: dose mg/L <=1, time 24.0 hrs
Outline: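 Scanning electron microscopy of 24 h MRSA ATCC 43300 biofilm, untreated or grown with stepwise increasing compound concentrations.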

Staphylococcus aureus [2] = test: Antibacterial activity against methicillin-resistant Staphylococcus aureus clinical isolate 11 assessed as bacterial growth inhibition after 24 hrs by CLSI protocol based broth microdilution assay; format: functional
Outline: (§1)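 Broth dilution MIC against 19 multidrug-resistant clinical S. aureus isolates, each taken from a different specimen type.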

Staphylococcus aureus [3] = test: Antibiofilm activity against methicillin-resistant Staphylococcus aureus clinical isolate 6 assessed as disruption of preformed biofilm up to 2 mg/L after 24 hrs by MTT assay; format: functional, organism-based; conditions: dose mg/L <=2, time 24.0 hrs
Outline: (§2)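 Biofilms of clinical MRSA isolates that form biofilm in culture were preformed for 24 h and then exposed to compound to measure disruption. Significance of control vs treated is given at p < 0.05, 0.01 and 0.001.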

Staphylococcus aureus [4] = test: Antibacterial activity against methicillin-resistant Staphylococcus aureus clinical isolate 19 assessed as bacterial growth inhibition after 24 hrs by CLSI protocol based broth microdilution assay; format: functional; outline: as §1
Staphylococcus aureus [5] = test: Antibacterial activity against methicillin-resistant Staphylococcus aureus clinical isolate 13 assessed as bacterial growth inhibition after 24 hrs by CLSI protocol based broth microdilution assay; format: functional; outline: as §1
Staphylococcus aureus [6] = test: Antibiofilm activity against methicillin-resistant Staphylococcus aureus ATCC 43300 assessed as inhibition of biofilm at 0.5 to 2 mg/L after 24 hrs by MTT assay; format: functional, organism-based; conditions: dose mg/L 0.5-2, time 24.0 hrs
Outline: (§3)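 Biofilm growth of MRSA ATCC 43300 measured in the presence of compound in cultivation plates, with a DMSO control. Significance of control vs treated is given at p < 0.05, 0.01 and 0.001.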

Staphylococcus aureus [7] = test: Antibiofilm activity against methicillin-resistant Staphylococcus aureus clinical isolate 4 assessed as disruption of preformed biofilm up to 2 mg/L after 24 hrs by MTT assay; format: functional, organism-based; conditions: dose mg/L <=2, time 24.0 hrs; outline: as §2
Staphylococcus aureus [8] = test: Antibacterial activity against methicillin-resistant Staphylococcus aureus clinical isolate 3 assessed as bacterial growth inhibition after 24 hrs by CLSI protocol based broth microdilution assay; format: functional; outline: as §1
Staphylococcus aureus [9] = test: Antibiofilm activity against methicillin-resistant Staphylococcus aureus clinical isolate 5 assessed as disruption of preformed biofilm up to 2 mg/L after 24 hrs by MTT assay; format: functional, organism-based; conditions: dose mg/L <=2, time 24.0 hrs; outline: as §2
Staphylococcus aureus [10] = test: Antibiofilm activity against methicillin-resistant Staphylococcus aureus clinical isolate 16 assessed as disruption of preformed biofilm up to 2 mg/L after 24 hrs by MTT assay; format: functional, organism-based; conditions: dose mg/L <=2, time 24.0 hrs; outline: as §2
Enterococcus faecium = test: Antibacterial activity against Enterococcus faecium assessed as bacterial growth inhibition after 24 hrs by CLSI protocol based broth microdilution assay; format: functional
Staphylococcus aureus [11] = test: Antibacterial activity against methicillin-resistant Staphylococcus aureus clinical isolate 6 assessed as bacterial growth inhibition after 24 hrs by CLSI protocol based broth microdilution assay; format: functional; outline: as §1
Staphylococcus aureus [12] = test: Antibacterial activity against methicillin-resistant Staphylococcus aureus clinical isolate 5 assessed as bacterial growth inhibition after 24 hrs by CLSI protocol based broth microdilution assay; format: functional; outline: as §1
Staphylococcus aureus [13] = test: Antibacterial activity against Staphylococcus aureus assessed as bacterial growth inhibition after 24 hrs by CLSI protocol based broth microdilution assay; format: functional
Staphylococcus aureus [14] = test: Antibacterial activity against methicillin-resistant Staphylococcus aureus clinical isolate 2 assessed as bacterial growth inhibition after 24 hrs by CLSI protocol based broth microdilution assay; format: functional; outline: as §1
Staphylococcus aureus [15] = test: Antibacterial activity against methicillin-resistant Staphylococcus aureus clinical isolate 1 assessed as bacterial growth inhibition after 24 hrs by CLSI protocol based broth microdilution assay; format: functional; outline: as §1
L02 = test: Cytotoxicity against human L02 cells assessed as reduction in cell viability at 80 mg/L after 24 hrs by MTT assay relative to control; format: cell-based; conditions: l02, 24 h, at 80 µg/mL
Staphylococcus aureus [16] = test: Antibacterial activity against methicillin-resistant Staphylococcus aureus clinical isolate 15 assessed as bacterial growth inhibition after 24 hrs by CLSI protocol based broth microdilution assay; format: functional; outline: as §1
Staphylococcus aureus [17] = test: Antibacterial activity against methicillin-resistant Staphylococcus aureus clinical isolate 10 assessed as bacterial growth inhibition after 24 hrs by CLSI protocol based broth microdilution assay; format: functional; outline: as §1
Staphylococcus aureus [18] = test: Antibacterial activity against methicillin-resistant Staphylococcus aureus clinical isolate 8 assessed as bacterial growth inhibition after 24 hrs by CLSI protocol based broth microdilution assay; format: functional; outline: as §1
Staphylococcus aureus [19] = test: Antibiofilm activity against methicillin-resistant Staphylococcus aureus clinical isolate 3 assessed as disruption of preformed biofilm up to 2 mg/L after 24 hrs by MTT assay; format: functional, organism-based; conditions: dose mg/L <=2, time 24.0 hrs; outline: as §2
Staphylococcus aureus [20] = test: Antibiofilm activity against methicillin-resistant Staphylococcus aureus clinical isolate 18 assessed as disruption of preformed biofilm up to 2 mg/L after 24 hrs by MTT assay; format: functional, organism-based; conditions: dose mg/L <=2, time 24.0 hrs; outline: as §2
Staphylococcus aureus [21] = test: Antibacterial activity against methicillin-resistant Staphylococcus aureus clinical isolate 18 assessed as bacterial growth inhibition after 24 hrs by CLSI protocol based broth microdilution assay; format: functional; outline: as §1
Candida tropicalis = test: Antifungal activity against Candida tropicalis assessed as fungal growth inhibition after 24 hrs by CLSI protocol based broth microdilution assay; format: functional
Staphylococcus aureus [22] = test: Antibiofilm activity against methicillin-resistant Staphylococcus aureus ATCC 43300 assessed as reduction in biofilm biomass at 0.5 to 4 mg/L after 24 hrs by MTT assay; format: functional, organism-based; conditions: dose mg/L 0.5-4, time 24.0 hrs; outline: as §3
Staphylococcus aureus [23] = test: Antibacterial activity against methicillin-resistant Staphylococcus aureus clinical isolate 12 assessed as bacterial growth inhibition after 24 hrs by CLSI protocol based broth microdilution assay; format: functional; outline: as §1
Staphylococcus aureus [24] = test: Binding affinity to Staphylococcus aureus ATCC 6538 fabI expressed in Escherichia coli BL21 (DE3) assessed as tetramer transition of partial dimer resulting in peak shift at 1:10:10 ratio incubated for overnight in presence of NADP+ by analytical size exclusion chromatography; conditions: time 12.0 hrs
Staphylococcus aureus [25] = test: Antibiofilm activity against methicillin-resistant Staphylococcus aureus clinical isolate 17 assessed as disruption of preformed biofilm up to 2 mg/L after 24 hrs by MTT assay; format: functional, organism-based; conditions: dose mg/L <=2, time 24.0 hrs; outline: as §2
Staphylococcus aureus [26] = test: Antibacterial activity against methicillin-resistant Staphylococcus aureus clinical isolate 9 assessed as bacterial growth inhibition after 24 hrs by CLSI protocol based broth microdilution assay; format: functional; outline: as §1
Staphylococcus aureus [27] = test: Antibacterial activity against methicillin-resistant Staphylococcus aureus clinical isolate 7 assessed as bacterial growth inhibition after 24 hrs by CLSI protocol based broth microdilution assay; format: functional; outline: as §1
Staphylococcus aureus [28] = test: Inhibition of Staphylococcus aureus ATCC 6538 fabI expressed in Escherichia coli BL21 (DE3) assessed as oxidation of NADPH to NADP+ using trans-2-octenoyl CoA as substrate incubated for 2 hrs in presence of NADPH by spectrophotometric analysis
Staphylococcus aureus [29] = test: Antibacterial activity against methicillin-resistant Staphylococcus aureus clinical isolate 4 assessed as bacterial growth inhibition after 24 hrs by CLSI protocol based broth microdilution assay; format: functional; outline: as §1
Staphylococcus aureus [30] = test: Antibiofilm activity against methicillin-resistant Staphylococcus aureus clinical isolate 2 assessed as disruption of preformed biofilm up to 2 mg/L after 24 hrs by MTT assay; format: functional, organism-based; conditions: dose mg/L <=2, time 24.0 hrs; outline: as §2
Pseudomonas aeruginosa = test: Antibacterial activity against Pseudomonas aeruginosa assessed as bacterial growth inhibition after 24 hrs by CLSI protocol based broth microdilution assay; format: functional
Bacillus cereus = test: Antibacterial activity against Bacillus cereus assessed as bacterial growth inhibition after 24 hrs by CLSI protocol based broth microdilution assay; format: functional
GES1 = test: Cytotoxicity against human GES1 cells assessed as reduction in cell viability at 80 mg/L after 24 hrs by MTT assay relative to control; format: cell-based; conditions: ges1, 24 h, at 80 µg/mL
Candida albicans = test: Antifungal activity against Candida albicans assessed as fungal growth inhibition after 24 hrs by CLSI protocol based broth microdilution assay; format: functional
Escherichia coli = test: Antibacterial activity against Escherichia coli assessed as bacterial growth inhibition after 24 hrs by CLSI protocol based broth microdilution assay; format: functional
Staphylococcus aureus [31] = test: Antibacterial activity against methicillin-resistant Staphylococcus aureus clinical isolate 16 assessed as bacterial growth inhibition after 24 hrs by CLSI protocol based broth microdilution assay; format: functional; outline: as §1
Staphylococcus aureus [32] = test: Antibiofilm activity against methicillin-resistant Staphylococcus aureus clinical isolate 12 assessed as disruption of preformed biofilm up to 2 mg/L after 24 hrs by MTT assay; format: functional, organism-based; conditions: dose mg/L <=2, time 24.0 hrs; outline: as §2
Staphylococcus aureus [33] = test: Antibacterial activity against methicillin-resistant Staphylococcus aureus clinical isolate 14 assessed as bacterial growth inhibition after 24 hrs by CLSI protocol based broth microdilution assay; format: functional; outline: as §1
Staphylococcus aureus [34] = test: Antibacterial activity against methicillin-resistant Staphylococcus aureus clinical isolate 17 assessed as bacterial growth inhibition after 24 hrs by CLSI protocol based broth microdilution assay; format: functional; outline: as §1
Staphylococcus aureus [35] = test: Antibiofilm activity against methicillin-resistant Staphylococcus aureus clinical isolate 11 assessed as disruption of preformed biofilm up to 2 mg/L after 24 hrs by MTT assay; format: functional, organism-based; conditions: dose mg/L <=2, time 24.0 hrs; outline: as §2

Oc1c(Br)cc(Cl)cc1CNc1cc(C(F)(F)F)ccc1Cl
≤ 1 µg/mL: MIC (Staphylococcus aureus [2]) | MIC (Staphylococcus aureus [4]) | MIC (Staphylococcus aureus [5]) | MIC (Staphylococcus aureus [8]) | MIC (Staphylococcus aureus [11]) | MIC (Staphylococcus aureus [12]) | MIC (Staphylococcus aureus [14]) | MIC (Staphylococcus aureus [15]) | MIC (Staphylococcus aureus [16]) | MIC (Staphylococcus aureus [17]) | MIC (Staphylococcus aureus [18]) | MIC (Staphylococcus aureus [21]) | MIC (Staphylococcus aureus [23]) | MIC (Staphylococcus aureus [26]) | MIC (Staphylococcus aureus [27]) | MIC (Staphylococcus aureus [29]) | MIC (Staphylococcus aureus [31]) | MIC (Staphylococcus aureus [33]) | MIC (Staphylococcus aureus [34])
≤ 2 µg/mL: MIC (Enterococcus faecium) | MIC (Staphylococcus aureus [13]) | MIC (Bacillus cereus)
active: inhibition (Staphylococcus aureus [1]) | Activity (Staphylococcus aureus [3]) | inhibition (Staphylococcus aureus [6]) | Activity (Staphylococcus aureus [7]) | Activity (Staphylococcus aureus [9]) | Activity (Staphylococcus aureus [10]) | Activity (Staphylococcus aureus [19]) | Activity (Staphylococcus aureus [20]) | Activity (Staphylococcus aureus [22]) | Activity (Staphylococcus aureus [24]) | Activity (Staphylococcus aureus [25]) | inhibition (Staphylococcus aureus [28]) | Activity (Staphylococcus aureus [30]) | Activity (Staphylococcus aureus [32]) | Activity (Staphylococcus aureus [35])
50%: Activity (L02) | Activity (GES1)
≥ 64 µg/mL: MIC (Candida tropicalis) | MIC (Pseudomonas aeruginosa) | MIC (Candida albicans) | MIC (Escherichia coli)
